The subject of series [1] is MDA-MB-231. Put plainly: Induction of apoptosis in human MDA-MB-231 cells assessed as p53 phosphorylation at Ser15 by Western blotting analysis. The format is functional, cell-based. In short, it runs like this: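 Cells treated 24 h. About 10^6 cells lysed on ice 15 min in Hepes pH 7.4/Triton X-100 buffer with phosphatase and protease inhibitors, then spun 13,000 × g. 30 µg protein run on 12% SDS-PAGE and blotted to nitrocellulose. Primary anti-phospho-p53 (Ser15) and anti-p53 at 1:1000 for 2 h at room temperature, then HRP secondary and ECL densitometry. Results referred to untreated control.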

Series [2] deals with A-375. Put plainly: Induction of apoptosis in human A375 cells assessed as inhibition of DNA synthesis after 24 hrs by BrdU staining-based ELISA. Format: functional, cell-based. In a few lines:
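Cells seeded at 25,000/well; compounds added 24 h after seeding at a range of concentrations and incubated 24 h. Cells fixed, then colorimetric BrdU-incorporation ELISA. Absorbance read at 370-492 nm over 3 intervals of 5 min. Mean of three separate experiments with triplicate samples.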

Series [3] relates to Caco-2. Put plainly: Induction of apoptosis in human Caco2 cells assessed as early apoptotic cells at 0.5 uM after 24 hrs by Annexin V/propidium iodide staining-based flow cytometric analysis (reference value: 0.72 +/- 0.03%). Format: functional. For orientation: A flow cytometer gives signals particle by particle.
The nature of series [4]: Efflux ratio of effective permeability from basolateral to apical side over apical to basolateral side in human Caco2 cells at 10 to 50 uM after 15 to 90 mins by HPLC analysis. Format: ADME, cell-based. Particulars: Caco-2. In short, it runs like this:
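Caco-2 monolayers (400,000 cells per polycarbonate transwell insert, 0.4 µm pores) grown in DMEM for 19-22 days at 37 °C and 5% CO2. TEER was checked before and after each run. Compound was placed on the donor side and buffer on the receiver side, in both apical-to-basal and basal-to-apical directions, at 37 °C with 50 rpm orbital shaking. Receiver samples were taken at 15, 30, 60 and 90 min with buffer replaced, and donor samples at start and end. Analysis was by HPLC; three independent experiments.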
(In general: Passage across Caco-2 layers is used to estimate intestinal permeability.)

Series [5] relates to Caco-2. Kind of series: Induction of apoptosis in human Caco2 cells assessed as vital cells at 0.05 uM after 48 hrs by Annexin V/propidium iodide staining-based flow cytometric analysis (reference value: 96.67 +/- 1.02%). The format is functional.
In series [6] the test system is Caco-2. Put plainly: Induction of apoptosis in human Caco2 cells assessed as necrotic cells at 0.5 uM after 48 hrs by Annexin V/propidium iodide staining-based flow cytometric analysis (reference value: 0.41 +/- 0.02%). The format is functional.
A short description of series [7]: Permeability from basolateral to apical side in human Caco2 cells at 10 to 50 uM after 15 to 90 mins by HPLC analysis. Format: ADME, cell-based. Particulars: caco-2, 50 µM. In a few lines: (§1)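 Caco-2 cells seeded at 400,000 per polycarbonate transwell insert (0.4 μm pore) and grown in DMEM for 19-22 days to confluence at 37°C, 5% CO2. TEER checked before and after each run. Compound in donor chamber, buffer in receiver. Run at 37°C with 50 rpm orbital shaking. Receiver sampled at 15, 30, 60 and 90 min with buffer replacement; donor sampled at start and end. HPLC quantitation; three independent experiments.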

Series [8] relates to MDA-MB-231. Kind of series: Induction of apoptosis in human MDA-MB-231 cells assessed as inhibition of DNA synthesis at 0.8 to 1.6 uM after 24 hrs by BrdU staining-based ELISA. Format: functional, cell-based. In a few lines:
(§2)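 BrdU colorimetric cell proliferation ELISA. Cells seeded at 25,000 per well, compounds added 24 h after seeding and incubated 24 h. Cells fixed and the immunoassay run per kit. Absorbance read at 370-492 nm over 3 intervals of 5 min; absorbance difference proportional to BrdU incorporation. Mean of three separate experiments in triplicate, compared with untreated control.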
A general note: Incorporation of labelled thymidine or its analogues reports DNA synthesis.

Series [9] in a line: Permeability from apical to basolateral side in human Caco2 cells at 10 to 50 uM after 15 to 90 mins by HPLC analysis. Particulars: caco-2, 50 µM. The format is ADME, cell-based. In short, it runs like this:
as §1

In series [10] the test system is Caco-2. Kind of series: Induction of apoptosis in human Caco2 cells assessed as late apoptotic cells at 0.5 uM after 48 hrs by Annexin V/propidium iodide staining-based flow cytometric analysis (reference value: 2.20 +/- 0.77%). The format is functional.
For series [11], the system named is Caco-2. Put plainly: Induction of apoptosis in human Caco2 cells assessed as necrotic cells at 0.5 uM after 24 hrs by Annexin V/propidium iodide staining-based flow cytometric analysis (reference value: 0.41 +/- 0.02%). Format: functional.
For series [12], the system named is Caco-2. Put plainly: Induction of apoptosis in human Caco2 cells assessed as late apoptotic cells at 0.5 uM after 24 hrs by Annexin V/propidium iodide staining-based flow cytometric analysis (reference value: 2.20 +/- 0.77%). The format is functional.
In series [13] the test system is A-375. Kind of series: Induction of apoptosis in human A375 cells assessed as inhibition of DNA synthesis at 0.8 to 1.6 uM after 24 hrs by BrdU staining-based ELISA. Format: functional, cell-based. In short, it runs like this:
as §2

Series [14] has as its system A-375. Put plainly: Cytotoxicity against human A375 cells after 24 hrs by MTT assay. Format: functional, cell-based. Particulars: A-375, 24 h. In short, it runs like this:
(§3)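 Cells seeded at 25000 per well and held 24 h at 37 °C in 5% CO2. Medium was then renewed and compounds added at increasing concentrations (DMSO 0.1%, or water for topotecan) for 24 h. MTT solution (5 mg/mL) was added for 3 h at 37 °C, then absorbance read at 570 nm, corrected at 630 nm. IC50 in µM.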

The test system of series [15] is Small intestine. Put plainly: Effective permeability in Wistar rat small intestine assessed as absorption rate coefficient at 50 uM measured after 5 mins in every 5 min interval up to 30 mins. Format: ADME, tissue-based. In a few lines: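 Male Wistar rats fasted 2 h with water available, then anaesthetised with diazepam (1.67 mg/kg), ketamine (50 mg/kg) and atropine (1 mg/kg) and kept at 37°C on a heated surface. In situ intestinal perfusion. Perfusate sampled from 5 min at 5 min intervals up to 30 min. Absorption rate constant (Ka) and Peff derived.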

Series [16] concerns HeLa. Kind of series: Cytotoxicity against human HeLa cells after 24 hrs by MTT assay. Format: functional, cell-based. In a few lines: as §3
Series [17] in a line: Effective permeability from apical to basolateral side in human Caco2 cells at 50 uM after 15 to 90 mins by HPLC analysis. The format is ADME, cell-based. Particulars: Caco-2, read-out: Peff. In short, it runs like this:
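Caco-2 monolayers grown 19-22 days on polycarbonate transwell inserts (4.2 cm², 0.4 µm pore) at 37 °C, 5% CO2; TEER checked before and after each run. Compound added to donor side at 37 °C, 50 rpm. Receiver sampled at 15, 30, 60 and 90 min; donor sampled at start and end. HPLC analysis. Sodium azide, when used, placed on both sides. Three independent experiments.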

In series [18] the test system is MDA-MB-231. Kind of series: Cytotoxicity against human MDA-MB-231 cells after 24 hrs by MTT assay. The format is functional, cell-based. Particulars: MDA-MB-231, 24 h. In short, it runs like this:
as §3

A short description of series [19]: Effective permeability in Wistar rat small intestine at 50 uM measured after 5 mins in every 5 min interval up to 30 mins. Format: ADME, tissue-based. Particulars: not told, read-out: Peff. In short, it runs like this: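 In situ intestinal perfusion in male Wistar rats fasted 2 h with water allowed. Anaesthesia with diazepam (1.67 mg/kg), ketamine (50 mg/kg) and atropine (1 mg/kg); animals kept at 37 °C. Perfusate sampled every 5 min from 5 to 30 min; absorption rate constant and Peff derived.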

Series [20] has as its system Caco-2. Put plainly: Induction of apoptosis in human Caco2 cells assessed as vital cells at 0.5 uM after 24 hrs by Annexin V/propidium iodide staining-based flow cytometric analysis (reference value: 96.67 +/- 1.02%). Format: functional.
Series [21] relates to Caco-2. Kind of series: Induction of apoptosis in human Caco2 cells assessed as late apoptotic cells at 0.05 uM after 24 hrs by Annexin V/propidium iodide staining-based flow cytometric analysis (reference value: 2.20 +/- 0.77%). The format is functional.

Activity calls are given as the source filed them. No cut-off for these calls is given here.

The efflux ratio is a quotient of directional permeabilities that is used to spot active efflux. What is called IC50 is the concentration that inhibits the measured activity by half. On to `CC[C@@]1(O)C(=O)OCc2c1cc1n(c2=O)Cc2cc3c(CN(C)C)c(O)ccc3nc2-1.Cl` [TOPOTECAN HYDROCHLORIDE], for which the result in [1], in series [8] and in [13] was Active. The inhibition result in series [2] is “Dose-dependent effect”. Besides, the Activity in series [3] is 4.4%; in series [5], 45.2%; in series [6], 2.88%; in [10] it was 53.12%; in series [11], 8.54%; in series [12], 33.98%. Besides, the Activity in [20] worked out at 53.08%; in series [21] it was 19.54%. Also, in [4], the efflux ratio at up to 50 µM is greater than 1. Also, the permeability entry in series [7] and in series [9] was “permeable” throughout. Further, the IC50 came to 162 nM in series [14], 380 nM in series [16] and 473 nM in series [18]. Moreover, in series [15], the Ka was determined as 2.25 h⁻¹. Moreover, the Papp A→B at 50 µM in [17] stood at 1.77 ×10⁻⁶ cm/s. Also, the Papp at 5 min, 50 µM in [19] was determined as 55.8 ×10⁻⁶ cm/s.

The record behind these values is ChEMBL document CHEMBL3351736, “A promising camptothecin derivative: Semisynthesis, antitumor activity and intestinal permeability” (Eur J Med Chem, 2014).
